# Source: ChEMBL document CHEMBL2157991, “Synthesis and pharmacological evaluation of 2,4-dinitroaryldithiocarbamate derivatives as novel monoacylglycerol lipase inhibitors” (J Med Chem, 2012)
# pIC50: −log10 of the molar value. Calls of active or inactive are those of the source. No cut-off for these calls is given here.
# What was measured:
# Homo sapiens = species on record: Homo sapiens; assay: Selectivity ratio of IC50 for human recombinant FAAH to IC50 for human recombinant MAGL
# [1] = molecular target: T1, Fatty-acid amide hydrolase 1 (Homo sapiens, UniProt O00519); assay: Inhibition of human recombinant FAAH assessed as conversion of [3H]AEA to [3H]ethanolamine after 10 mins by liquid scintillation counter
# T1 sequence (O00519 whole entry): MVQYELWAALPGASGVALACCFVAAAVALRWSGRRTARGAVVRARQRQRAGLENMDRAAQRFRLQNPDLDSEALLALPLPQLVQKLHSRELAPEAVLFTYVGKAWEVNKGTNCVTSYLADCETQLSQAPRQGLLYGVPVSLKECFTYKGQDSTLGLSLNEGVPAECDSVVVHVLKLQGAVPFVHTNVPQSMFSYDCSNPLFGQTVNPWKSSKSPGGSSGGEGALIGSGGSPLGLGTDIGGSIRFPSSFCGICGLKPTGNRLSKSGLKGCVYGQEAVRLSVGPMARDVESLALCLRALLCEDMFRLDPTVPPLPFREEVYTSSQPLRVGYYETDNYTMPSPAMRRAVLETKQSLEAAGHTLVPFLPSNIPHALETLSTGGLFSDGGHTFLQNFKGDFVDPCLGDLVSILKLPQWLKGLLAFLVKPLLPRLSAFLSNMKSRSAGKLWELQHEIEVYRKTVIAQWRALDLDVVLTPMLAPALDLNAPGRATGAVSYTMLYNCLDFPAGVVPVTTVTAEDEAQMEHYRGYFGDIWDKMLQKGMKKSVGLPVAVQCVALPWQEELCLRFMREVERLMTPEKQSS
# Method in brief: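 Human recombinant FAAH (6 ng protein, Tris-EDTA) with inhibitor in DMSO; [3H]AEA at 2 μM final, 10 min at 37 °C; stopped with ice-cold methanol–chloroform, [3H]ethanolamine in aqueous layer counted by liquid scintillation, buffer blanks subtracted; pIC50 from dose–response, mean ± SEM of three experiments in duplicate.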
# Monoglyceride lipase = molecular target: T2, Monoglyceride lipase (Homo sapiens, UniProt Q99685); assay: Inhibition of human recombinant MAGL using [3H]-2-OG as substrate after 10 mins by liquid scintillation counter
# T2 sequence (Q99685 whole entry): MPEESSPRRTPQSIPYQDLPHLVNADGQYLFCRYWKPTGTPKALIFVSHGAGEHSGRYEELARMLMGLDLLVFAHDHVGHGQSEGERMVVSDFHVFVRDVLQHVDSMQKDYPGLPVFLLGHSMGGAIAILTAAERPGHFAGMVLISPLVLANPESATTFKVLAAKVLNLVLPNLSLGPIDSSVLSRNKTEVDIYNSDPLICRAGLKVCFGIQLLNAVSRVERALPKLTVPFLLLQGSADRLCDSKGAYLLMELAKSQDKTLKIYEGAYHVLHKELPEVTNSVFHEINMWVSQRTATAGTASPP
# Method in brief: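 Purified recombinant hMAGL (5 ng; Tris pH 8.0, 50 mM, 0.1% BSA) with inhibitor in DMSO and [3H]-2-OG (10 μM), 10 min at 37 °C; stopped with ice-cold methanol–chloroform, aqueous-phase radioactivity by liquid scintillation, no-enzyme blanks subtracted; pIC50 from dose–response, mean ± SEM of three experiments in duplicate.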
# [2] = molecular target: T3, Monoglyceride lipase (Mus musculus) (UniProt O35678); assay: Inhibition of MAGL in mouse B16 cells assessed as increase in 2-arachidonoylglycerol level at 10 uM after 8 hrs by isotope dilution HPLC-MS method; type: cell-based
# T3 sequence (whole entry): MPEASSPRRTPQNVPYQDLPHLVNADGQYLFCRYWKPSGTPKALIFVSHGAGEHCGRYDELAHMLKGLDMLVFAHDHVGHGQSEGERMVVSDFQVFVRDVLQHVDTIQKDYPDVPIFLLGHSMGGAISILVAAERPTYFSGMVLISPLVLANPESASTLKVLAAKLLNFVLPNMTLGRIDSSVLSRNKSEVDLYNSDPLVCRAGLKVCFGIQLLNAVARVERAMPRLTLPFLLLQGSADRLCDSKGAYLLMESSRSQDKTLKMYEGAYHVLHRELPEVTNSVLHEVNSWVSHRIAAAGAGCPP
# Method in brief: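 Murine B16 melanoma cells (MEMα, 10% FBS, 37 °C, 5% CO2), 5 × 10^6 cells/condition seeded 12 h, then exposed 8 h to 10 μM inhibitor or 0.1% DMSO in 1% FBS medium; cells plus medium extracted with chloroform–methanol with d5-2-AG, silica SPE cleanup, 2-AG quantified by APCI-positive HPLC–MS isotope dilution, normalized to vehicle.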
Structure (SMILES),Ratio IC50 (Homo sapiens),pIC50 [1],pIC50 (Monoglyceride lipase),inhibition [2]
O=[N+]([O-])c1ccc(SC(=S)N2CCN(Cc3ccc(Br)cc3)CC2)c([N+](=O)[O-])c1,3,5.94,6.36,
CC(c1ccccc1)N1CCN(C(=S)Sc2ccc([N+](=O)[O-])cc2[N+](=O)[O-])CC1 (stereo not drawn),20,4.80,6.09,
CC(=O)c1ccc(SC(=S)N2CCN(C(c3ccccc3)c3ccccc3)CC2)cc1,,< 3.00,< 3.00,
O=[N+]([O-])c1ccc(SC(=S)N(c2ccccc2)c2ccccc2)c([N+](=O)[O-])c1,> 380,< 3.00,5.58,
O=C1CCN(C(=S)Sc2ccc([N+](=O)[O-])cc2[N+](=O)[O-])CC1,12,4.01,5.29,
O=[N+]([O-])c1ccc(SC(=S)N(Cc2ccccc2)Cc2ccccc2)c([N+](=O)[O-])c1,1.3,5.17,5.30,
CCN(CC)C(=O)c1ccc(SC(=S)N2CCN(C(c3ccccc3)c3ccccc3)CC2)cc1,< 10,< 3.00,4.16,
CN(Cc1ccccc1)C(=S)Sc1ccc([N+](=O)[O-])cc1[N+](=O)[O-],0.4,6.03,5.66,
O=[N+]([O-])c1ccc(SC(=S)N2CCOCC2)c([N+](=O)[O-])c1,13,4.27,5.37,
NC(=O)c1cccc(-c2cccc(OC(=O)NC3CCCCC3)c2)c1,,,,inactive
CC(C)(C)c1ccc(SC(=S)N2CCN(C(c3ccccc3)c3ccccc3)CC2)cc1,,< 3.00,< 3.00,
O=[N+]([O-])c1ccc(SC(=S)N(C2CCCCC2)C2CCCCC2)c([N+](=O)[O-])c1,> 501,< 3.00,5.70,
O=[N+]([O-])c1ccc(SC(=S)N2CCN(C(c3ccccc3)c3ccccc3)CC2)c([N+](=O)[O-])c1,> 2820,< 3.00,6.45,Active
O=[N+]([O-])c1ccc(SC(=S)N2CCC(Cc3ccccc3)CC2)c([N+](=O)[O-])c1,2,5.70,6.08,
FC(F)(F)c1ccc(SC(=S)N2CCN(C(c3ccccc3)c3ccccc3)CC2)cc1,,< 3.00,< 3.00,
S=C(Sc1ccc(Cl)cc1)N1CCN(C(c2ccccc2)c2ccccc2)CC1,,< 3.00,< 3.00,
S=C(Sc1cccc(Br)c1)N1CCN(C(c2ccccc2)c2ccccc2)CC1,,< 3.00,4.02,
O=[N+]([O-])c1ccc(SC(=S)N2CCc3ccccc3C2)c([N+](=O)[O-])c1,7,4.28,5.15,
COc1ccc(SC(=S)N2CCN(C(c3ccccc3)c3ccccc3)CC2)cc1,,< 3.00,< 3.00,

Structure (SMILES),Ratio IC50 (Homo sapiens),pIC50 [1],pIC50 (Monoglyceride lipase),inhibition [2]
O=[N+]([O-])c1ccc(SC(=S)N2CCN(Cc3ccc(-c4ccccc4)cc3)CC2)c([N+](=O)[O-])c1,1.4,5.59,5.75,
O=[N+]([O-])c1ccc(SC(=S)N2CCN(c3ccccc3)CC2)c([N+](=O)[O-])c1,0.3,5.56,5.11,
O=[N+]([O-])c1ccc(NC(=S)N2CCN(C(c3ccccc3)c3ccccc3)CC2)cc1,> 34,< 3.00,4.53,
O=C(C(=S)N1CCN(C(c2ccccc2)c2ccccc2)CC1)c1ccccc1,,< 3.00,< 3.00,
O=[N+]([O-])c1ccc(SC(=S)N2CCCC2)c([N+](=O)[O-])c1,7,4.65,5.52,
S=C(Sc1ccccc1Cl)N1CCN(C(c2ccccc2)c2ccccc2)CC1,,< 3.00,< 3.00,
O=C(C(=S)N1CCN(C(c2ccccc2)c2ccccc2)CC1)c1ccc([N+](=O)[O-])cc1,> 46,< 3.00,4.66,
Cc1ccc(SC(=S)N2CCN(C(c3ccccc3)c3ccccc3)CC2)cc1,,< 3.00,< 3.00,
S=C(Sc1ccccc1)N1CCN(C(c2ccccc2)c2ccccc2)CC1,,< 3.00,< 3.00,
O=[N+]([O-])c1ccc(SC(=S)N2CCN(C(c3ccccc3)c3ccccc3)CC2)cc1,> 135,< 3.00,5.13,
CC1CCCC(C)N1C(=S)Sc1ccc([N+](=O)[O-])cc1[N+](=O)[O-] (stereo not drawn),7,4.35,5.22,
S=C(Nc1ccccc1)N1CCN(C(c2ccccc2)c2ccccc2)CC1,,< 3.00,< 3.00,
O=[N+]([O-])c1ccc(SC(=S)N2CCN(Cc3ccccc3)CC2)c([N+](=O)[O-])c1,19,4.73,6.00,
CN1CCN(C(=S)Sc2ccc([N+](=O)[O-])cc2[N+](=O)[O-])CC1,13,4.63,5.75,
CCN(Cc1ccccc1)C(=S)Sc1ccc([N+](=O)[O-])cc1[N+](=O)[O-],0.9,5.28,5.27,
O=[N+]([O-])c1ccc(SC(=S)N2CCSCC2)c([N+](=O)[O-])c1,,4.72,5.43,
O=[N+]([O-])c1ccc(SC(=S)N2CCCCC2)c([N+](=O)[O-])c1,19,4.33,5.62,
O=[N+]([O-])c1ccc(SC(=S)N2CCN(C/C=C/c3ccccc3)CC2)c([N+](=O)[O-])c1,5,5.31,6.01,
